Data on 16 compounds can be found in PubChem BioAssay.

Calls of active or inactive are those of the source.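 How the source made its calls, unless noted: active means Her2 level under about 52% in both replicate screens, with viability over 70% of control (limit read from the data); inconclusive means Her2 under the limit in one screen only, or viability under 70%; inactive means Her2 level above the set limit.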

By viability is commonly meant a read-out of living cells in per cent, often relative to untreated cells. Usually inhibition stands for the drop in the measured response relative to a control, in per cent.

Experiment [1] is described as follows: Her2 expression decrease, cell viability multiplex – SKBR3 breast tumor cells, AlphaScreen, ATP viability, primary screen (AID 461).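 On Her2 level: lower value means less Her2 protein in the cells.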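 On viability: percent of carrier control wells set as 100% viability.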 The note with it: SKBR3 Her2 protein level, 18-24 h, measured here: SKBR3 viability, ATP luminescence, at 10 µM. For orientation: Bead proximity is the source of the signal in Alpha formats.
The target of experiment [2] is Receptor tyrosine-protein kinase erbB-2 (Homo sapiens) (UniProt P04626). Described as above. The following applies: 18-24 h, at 10 µM, stronger effect = lower value.
The nature of experiment [3]: reduced viability of SK-BR-3 breast cancer cells – cell-based, 24 h, human, pilot screen (AID 572;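 active means viability at or below 10% of carrier control in both of two separate runs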;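 further: compound exposure lasted between 18 and 24 h rather than exactly 24 h; 100% = carrier-treated control wells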). The following applies: SK-BR-3 viability, CellTiter-Glo luminescence, at 10 µM, stronger effect = lower value.
The nature of experiment [4]: HUVEC growth inhibition – cell-based, human, primary screen (AID 575;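 active means viability at or below 30% in both replicate assays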;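 further: 100% = median of untreated cell wells with 0.1% DMSO on each plate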). The following applies: HUVEC proliferation, CellTiter-Glo luminescence, 72 h; at 10 µM; stronger effect = lower value. An outline of the steps: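 material = primary HUVEC, no more than 12 passages | input = 1250 cells per well | controls = vehicle and MePR control wells | measured by = CTG luminescence | times = 72 h compound incubation | format = collagen-coated 384-well format | read-out = % viability vs DMSO wells | doses = single 10 µM dose, 0.1% DMSO, from 5x medium stock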
For orientation: ATP-based viability assays read luminescence as a measure of living cells.

Experiment [5] is described as follows: MRP1 drug-resistance reversers in H69AR cells – cell-based, doxorubicin co-treatment, pilot screen (AID 601;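 active means viability loss from added drug above about 55%, and viability with drug at most 40%, in both replicates, limit read from the data, passing the limit was not always enough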). The note with it: CellTiter-Glo, 72 h, at 10 µM; for differential viability (reversal): stronger effect = higher value.
A short description of experiment [6]: yeast transport mutant growth inhibition pilot in 384-well plates, post-Golgi transport modulator project (AID 636; in the data active means inhibition above about 31%). The following applies: absorbance 615 nm, about 18 h, stronger effect = higher value.
Experiment [7] can be described thus: growth suppression of yeast trafficking mutant, preliminary HTS, modulators of trafficking downstream of Golgi apparatus project, 1536-format plate, OD 615 nm (AID 637; in the data active means inhibition above about 30%). The following applies: yeast transport mutant growth, absorbance 615 nm, 18 h; stronger effect = higher value.
[8] abbreviates: H69AR cells + 2 uM doxorubicin, measured here: viability with 2 uM doxorubicin, stronger effect = lower value.
Setting [9] is: H69AR cells, compound alone cytotoxicity.

Chain of Receptor tyrosine-protein kinase erbB-2 (Homo sapiens) (P04626 whole entry, looked up): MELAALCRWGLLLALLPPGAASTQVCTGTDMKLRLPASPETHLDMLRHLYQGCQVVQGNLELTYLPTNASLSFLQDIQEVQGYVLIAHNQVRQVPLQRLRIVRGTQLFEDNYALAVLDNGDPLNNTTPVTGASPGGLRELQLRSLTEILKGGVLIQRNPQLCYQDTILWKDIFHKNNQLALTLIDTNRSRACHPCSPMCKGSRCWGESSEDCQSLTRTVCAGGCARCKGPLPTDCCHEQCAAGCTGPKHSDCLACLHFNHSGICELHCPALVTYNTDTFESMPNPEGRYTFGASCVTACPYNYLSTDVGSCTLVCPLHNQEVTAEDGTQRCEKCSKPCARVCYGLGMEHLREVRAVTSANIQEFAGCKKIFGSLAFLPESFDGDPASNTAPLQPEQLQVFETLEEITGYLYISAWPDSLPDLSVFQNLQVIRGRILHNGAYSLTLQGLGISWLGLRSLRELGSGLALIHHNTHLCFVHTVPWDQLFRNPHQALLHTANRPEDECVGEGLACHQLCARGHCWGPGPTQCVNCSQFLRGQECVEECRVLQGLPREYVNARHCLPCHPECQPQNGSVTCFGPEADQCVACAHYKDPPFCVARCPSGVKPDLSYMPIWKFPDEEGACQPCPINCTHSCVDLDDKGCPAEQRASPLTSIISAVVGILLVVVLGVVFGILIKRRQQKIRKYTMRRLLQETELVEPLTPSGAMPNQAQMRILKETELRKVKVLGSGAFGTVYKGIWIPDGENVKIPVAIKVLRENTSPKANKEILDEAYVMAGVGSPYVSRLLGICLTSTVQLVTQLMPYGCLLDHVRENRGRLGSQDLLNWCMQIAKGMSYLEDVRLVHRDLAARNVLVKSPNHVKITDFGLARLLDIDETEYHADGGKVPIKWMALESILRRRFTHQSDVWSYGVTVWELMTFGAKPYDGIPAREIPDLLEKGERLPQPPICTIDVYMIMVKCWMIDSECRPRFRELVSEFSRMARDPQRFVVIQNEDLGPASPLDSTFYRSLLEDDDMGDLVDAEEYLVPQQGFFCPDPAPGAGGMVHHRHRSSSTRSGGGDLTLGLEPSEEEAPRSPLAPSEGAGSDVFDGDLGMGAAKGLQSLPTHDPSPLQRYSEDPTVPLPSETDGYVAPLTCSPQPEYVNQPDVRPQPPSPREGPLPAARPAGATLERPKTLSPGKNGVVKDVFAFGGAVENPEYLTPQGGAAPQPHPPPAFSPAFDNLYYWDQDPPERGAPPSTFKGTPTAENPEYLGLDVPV

For `Cc1nn(-c2nc3ccccc3s2)c(C)c1Oc1ccccc1O`, the viability in experiment [1] is 102%; in experiment [3], 102% (inactive); in experiment [4] it was 20.3% (active); in experiment [5] (setting [8]), 67%; in experiment [5] (setting [9]), 60%. The Her2 level in experiment [2] was 79.5% (inactive). The differential viability (reversal) in experiment [5] (H69AR cells + 2 uM doxorubicin) was -6.93% (inactive). The inhibition is -6.13% (inactive) in experiment [6] and -0.63% (inactive) in experiment [7].
As to `Cc1ccc(NC(=O)c2oc3ccc(S(=O)(=O)N4CCOCC4)cc3c2C)cc1C`, the viability in experiment [1] was 91%; in experiment [3], 91% (inactive); in experiment [4], 51.6% (inactive); in experiment [5] (setting [8]), 48.6%; in experiment [5] (setting [9]), 43.4%. Moreover, in experiment [2], the Her2 level is 83.5% (inactive). Moreover, the differential viability (reversal) in experiment [5] (H69AR cells + 2 uM doxorubicin) was -5.16% (inactive). For the same compound, the results for the inhibition in experiment [6] and in experiment [7] were -5.26% (inactive) and 2.54% (inactive), respectively.
For `CN1CC=C2C(C#N)=C(N)C(C#N)(C#N)[C@H](c3cccc(Cl)c3)C2C1` (some centres undefined), the viability in experiment [1] was 94%; in experiment [3], 94% (inactive); in experiment [4] it was 83% (inactive); in experiment [5] (setting [8]), 22.1%; in experiment [5] (setting [9]), 54.7%. In experiment [2], the Her2 level was 73.5% (inactive). Moreover, the differential viability (reversal) in experiment [5] (H69AR cells + 2 uM doxorubicin) is 32.6% (inactive). Also, the inhibition is -4.27% (inactive) in experiment [6] and -1.9% (inactive) in experiment [7].
For `CCCCCSc1nc2c(cnn2-c2ccccc2)c(=O)[nH]1`, the viability in experiment [1] was 99%; in experiment [3], 99% (inactive); in experiment [4] it was 45.2% (inactive); in experiment [5] (setting [8]), 50.1%; in experiment [5] (setting [9]), 46.3%. In experiment [2], the Her2 level is 93.5% (inactive). The differential viability (reversal) in experiment [5] (H69AR cells + 2 uM doxorubicin) is -3.82% (inactive). Also, the figures for the inhibition in experiment [6] and in experiment [7] were -5.26% (inactive) and -0.17% (inactive), respectively.
For the compound `Cc1ccc(S(=O)(=O)c2cc3c(=O)n4ccccc4nc3n(CC3CCCO3)c2=N)cc1C` (centres undefined), the viability in experiment [1] is 83%; in experiment [3] it was 83% (inactive); in experiment [4], 69.9% (inactive); in experiment [5] (setting [8]), 53.5%; in experiment [5] (setting [9]) it was 55.9%. Further, the Her2 level in experiment [2] was 77.5% (inactive). For the same compound, the differential viability (reversal) in experiment [5] (H69AR cells + 2 uM doxorubicin) was 2.4% (inactive). Also, the figures for the inhibition in experiment [6] and in experiment [7] were -4.86% (inactive) and 2.95% (inactive), respectively.
Consider `C=C(c1ccc(O)cc1)c1ccc(O)cc1`, for which the viability in experiment [1] is 105%; in experiment [3], 105% (inactive); in experiment [4] it was 70.8% (inactive); in experiment [5] (setting [8]), 87.9%; in experiment [5] (setting [9]), 45%. For the same compound, the Her2 level in experiment [2] is 93% (inactive). In experiment [5] (H69AR cells + 2 uM doxorubicin), the differential viability (reversal) is -42.8% (inactive). The inhibition in experiment [6] is -5.92% (inactive); in experiment [7] it was -2.54% (inactive).
As to `Cc1ccc2c(c1)c1c(n2CC(O)Cn2c(C)nc3ccccc32)/C(=N\O)CCC1` (centres undefined), the viability was 108% in experiment [1]; 108% (inactive) in experiment [3]; 1.52% (active) in experiment [4]; 44.1% in experiment [5] (setting [8]); 31.5% in experiment [5] (setting [9]). For the same compound, the Her2 level in experiment [2] was 76.5% (inactive). Moreover, in experiment [5] (H69AR cells + 2 uM doxorubicin), the differential viability (reversal) is -12.7% (inactive). Further, the inhibition in experiment [6] was -4.27% (inactive); in experiment [7] it was 15.4% (inactive).
For the compound `Cc1ccccc1OCC(O)CN` (centres undefined), the viability was 74% in experiment [1]; 74% (inactive) in experiment [3]; 15.3% (active) in experiment [4]; 25% in experiment [5] (setting [8]); 19.3% in experiment [5] (setting [9]). Further, the Her2 level in experiment [2] was 90% (inactive). For the same compound, the differential viability (reversal) in experiment [5] (H69AR cells + 2 uM doxorubicin) is -5.69% (inactive). The figures for the inhibition in experiment [6] and in experiment [7] were 3.64% (inactive) and -6.03% (inactive), respectively.
As to `COc1ccc(/C=N/n2cc(-c3ccc(OC)cc3)nc2N)cc1`, the viability was 85% in experiment [1]; 85% (inactive) in experiment [3]; 82.5% (inactive) in experiment [4]; 63.6% in experiment [5] (setting [8]); 53.3% in experiment [5] (setting [9]). Also, the Her2 level in experiment [2] is 99% (inactive). In experiment [5] (H69AR cells + 2 uM doxorubicin), the differential viability (reversal) is -10.3% (inactive). Besides, the values for the inhibition in experiment [6] and in experiment [7] were -1.41% (inactive) and -8% (inactive), respectively.
`Cc1c(NC(=O)c2ccc(=O)oc2)c(=O)n(-c2ccccc2)n1C`: the viability in experiment [1] was 96.5%; in experiment [3], 96.5% (inactive); in experiment [4], 90.9% (inactive); in experiment [5] (setting [8]) it was 67.2%; in experiment [5] (setting [9]) it was 48.5%. Besides, the Her2 level in experiment [2] is 89% (inactive). Further, the differential viability (reversal) in experiment [5] (H69AR cells + 2 uM doxorubicin) is -18.7% (inactive). Also, the inhibition was -4.8% (inactive) in experiment [6] and -0.32% (inactive) in experiment [7].
As for `CCOC(=O)c1sc2nc(N3CCCC3)c3c(c2c1N)CC(C)(C)OC3`, the viability in experiment [1] was 75.5%; in experiment [3], 75.5% (inactive); in experiment [4] it was 58.8% (inactive); in experiment [5] (setting [8]), 65.9%; in experiment [5] (setting [9]), 53.1%. Further, the Her2 level in experiment [2] is 80.5% (inactive). For the same compound, the differential viability (reversal) in experiment [5] (H69AR cells + 2 uM doxorubicin) was -12.8% (inactive). The values for the inhibition in experiment [6] and in experiment [7] were -7.92% (inactive) and -9.83% (inactive), respectively.
`Cc1ccccc1OCCCN1C(=O)C(=O)c2cccc(C)c21`: the viability is 106% in experiment [1]; 106% (inactive) in experiment [3]; 77.7% (inactive) in experiment [4]; 49.4% in experiment [5] (setting [8]); 33% in experiment [5] (setting [9]). The Her2 level in experiment [2] is 72% (inactive). In addition, the differential viability (reversal) in experiment [5] (H69AR cells + 2 uM doxorubicin) is -16.4% (inactive). The results for the inhibition in experiment [6] and in experiment [7] were 2.56% (inactive) and -1.33% (inactive), respectively.
Consider `OC(CN1CCOCC1)Cn1c(-c2cccc(Cl)c2)nc2ccccc21` (centres undefined), for which the viability in experiment [1] is 100%; in experiment [3] it was 100% (inactive); in experiment [4], 54.4% (inactive); in experiment [5] (setting [8]), 66%; in experiment [5] (setting [9]), 18.5%. For the same compound, the Her2 level in experiment [2] is 80% (inactive). Besides, in experiment [5] (H69AR cells + 2 uM doxorubicin), the differential viability (reversal) was -47.5% (inactive). The inhibition in experiment [6] was -6.75% (inactive); in experiment [7] it was -1.11% (inactive).
As to `COc1ccc(CC(=O)NCc2cccs2)cc1`, the viability in experiment [1] was 90%; in experiment [3] it was 90% (inactive); in experiment [4] it was 60.6% (inactive); in experiment [5] (setting [8]), 77.9%; in experiment [5] (setting [9]) it was 60.5%. Moreover, the Her2 level in experiment [2] was 103% (inactive). In experiment [5] (H69AR cells + 2 uM doxorubicin), the differential viability (reversal) is -17.3% (inactive). Moreover, the inhibition in experiment [6] is -4% (inactive); in experiment [7], -8.03% (inactive).
Take `Cn1c(Cc2ccccc2)nnc1SCC(=O)c1ccc(Br)s1`: the viability in experiment [1] is 97.5%; in experiment [3] it was 97.5% (inactive); in experiment [4], 81.4% (inactive); in experiment [5] (setting [8]), 53.9%; in experiment [5] (setting [9]), 49.4%. Further, in experiment [2], the Her2 level was 83.5% (inactive). The differential viability (reversal) in experiment [5] (H69AR cells + 2 uM doxorubicin) was -4.43% (inactive). For the same compound, the figures for the inhibition in experiment [6] and in experiment [7] were -2.08% (inactive) and -5.4% (inactive), respectively.
For the compound `Cc1ccc(S(=O)(=O)N2CCOCC2)cc1C(=O)Nc1ccc(-c2cn3ccsc3n2)cc1`, the viability was 80% in experiment [1]; 80% (inactive) in experiment [3]; 58.7% (inactive) in experiment [4]; 70.8% in experiment [5] (setting [8]); 70.7% in experiment [5] (setting [9]). Besides, the Her2 level in experiment [2] was 80.5% (inactive). Besides, the differential viability (reversal) in experiment [5] (H69AR cells + 2 uM doxorubicin) is -0.105% (inactive). Besides, the results for the inhibition in experiment [6] and in experiment [7] were -2.63% (inactive) and -2.86% (inactive), respectively.
